Converted amounts (≈) assume the structure as drawn. Non-standard residues stand in square brackets, D forms with d. Residues, ends and D or L forms follow the SMILES beside them. ξ: configuration not given here. ξNle = CCCCC(N)C(=O)O
How the values were obtained:
[1] = tested on: Staphylococcus aureus; assay: Antimicrobial activity against Staphylococcus aureus clinical isolates from Liberec regional hospital assessed as reduction in bacterial growth after 20 hrs by […]; type: functional
Procedure, shortened: (§1)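 Broth microdilution in LB (YPG for C. albicans) with 2-fold serial dilutions, final 0.1–100 μM. Mid-log cells grown 3–5 h at 37 °C were added at about 5 × 10^5 cfu/mL, then incubated 20 h at 37 °C with shaking. A540 was read every 15 min to build growth curves. Medium with cells served as growth control; at least three runs in duplicate.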

[2] = tested on: Staphylococcus aureus; assay: Antimicrobial activity against Staphylococcus aureus clinical isolates from university hospital in Motol assessed as reduction in bacterial growth after 20 hrs by drop diffusion test; type: functional
[3] = tested on: Escherichia coli; assay: Antimicrobial activity against Escherichia coli assessed as reduction in bacterial growth after 20 hrs by […]; type: functional; procedure, shortened: as §1
[4] = tested on: Pseudomonas aeruginosa; assay: Antimicrobial activity against Pseudomonas aeruginosa 5482 assessed as reduction in bacterial growth after 20 hrs […]; type: functional; details: Pseudomonas aeruginosa, 5482, 20 h; procedure, shortened: as §1
[5] = tested on: Pseudomonas aeruginosa; assay: Antimicrobial activity against Pseudomonas aeruginosa clinical isolates assessed as reduction in bacterial growth after 20 hrs by […]; type: functional; procedure, shortened: as §1
[6] = Hemolytic activity in human type RBC after 1 hr; type: ADME, cell-based, Erythrocyte; details: red blood cells (erythrocytes), read-out: LC50
Procedure, shortened: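 Peptides at 2.5–400 μM were incubated with a 4% suspension of human erythrocytes in physiological solution for 1 h at 37 °C, then centrifuged at 250g for 5 min; supernatant A540 was read. Saline-treated cells gave 0% lysis and 0.2% Triton X-100 gave 100%. LC50 is the concentration lysing 50% of cells; duplicates in at least two independent experiments.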

[7] = tested on: Candida albicans; assay: Antifungal activity against Candida albicans assessed as reduction in fungal growth after 20 hrs by […]; type: functional; procedure, shortened: as §1
[8] = tested on: Micrococcus luteus; assay: Antimicrobial activity against Micrococcus luteus assessed as reduction in bacterial growth after 20 hrs by […]; type: functional; procedure, shortened: as §1
[9] = tested on: Bacillus subtilis; assay: Antimicrobial activity against Bacillus subtilis assessed as reduction in bacterial growth after 20 hrs by […]; type: functional; procedure, shortened: as §1
[10] = tested on: Staphylococcus aureus; assay: Antimicrobial activity against Staphylococcus aureus clinical isolates assessed as FIC index in presence of amoxicillin after 20 hrs by drop diffusion test; type: functional
[11] = tested on: Pseudomonas aeruginosa; assay: Antimicrobial activity against Pseudomonas aeruginosa clinical isolates assessed as FIC index in presence of tetracycline after 20 hrs by drop diffusion test; type: functional
[12] = tested on: Pseudomonas aeruginosa; assay: Antimicrobial activity against Pseudomonas aeruginosa clinical isolates assessed as FIC index in presence of rifampicin after 20 hrs by drop diffusion test; type: functional
[13] = tested on: Staphylococcus aureus; assay: Antimicrobial activity against Staphylococcus aureus 6271 assessed as reduction in bacterial growth after 20 hrs by broth microdilution assay; details: Staphylococcus aureus, 6271, 20 h
[14] = tested on: Staphylococcus epidermidis; assay: Antimicrobial activity against Staphylococcus epidermidis assessed as reduction in bacterial growth after 20 hrs by broth microdilution assay
[15] = tested on: Staphylococcus aureus; assay: Antimicrobial activity against Staphylococcus aureus clinical isolates from Liberec regional hospital assessed as reduction in bacterial growth after 20 hrs by broth microdilution assay

## CCCCC(NC(=O)[C@H](CC(C)C)NC(=O)[C@H](CO)NC(=O)[C@H](CO)NC(=O)C(CCCC)NC(=O)[C@@H](NC(=O)CN)[C@@H](C)CC)C(=O)N[C@@H](CCCCN)C(=O)N[C@@H](CCCCN)C(=O)N[C@@H](CC(C)C)C(=O)N[C@@H](CCCCN)C(=O)N[C@@H](CCCCN)C(=O)N[C@H](C(=O)N[C@H](C(=O)N[C@@H](C)C(N)=O)[C@@H](C)CC)[C@@H](C)CC (some centres not stated) (H-GI[ξNle]SSL[ξNle]KKLKKIIA-NH2)
[1]
  MIC: 4 µM (≈ 6.5 µg/mL)
[2]
  MIC: 6.7 µM (≈ 10.9 µg/mL)
[3]
  MIC: 10 µM (≈ 16.2 µg/mL)
[4]
  MIC: 4 µM (≈ 6.5 µg/mL)
[5]
  MIC: 7.9 µM (≈ 12.8 µg/mL)
[6]
  HC50 at 1 h: 373 µM
[7]
  MIC: 10 µM (≈ 16.2 µg/mL)
[8]
  MIC: ≤ 3 µM
[9]
  MIC: ≤ 7 µM
[10]
  fractional inhibitory concentration index (FICI): 0.55
[11]
  fractional inhibitory concentration index (FICI): 0.58
[12]
  fractional inhibitory concentration index (FICI): 0.93
[13]
  MIC: 13 µM (≈ 21.1 µg/mL)
[14]
  MIC: 2.5 µM (≈ 4.06 µg/mL)

## H-GILKSLLKKLKKIIAK-NH2
[1]
  MIC: 4.3 µM
[2]
  MIC: 10 µM
[3]
  MIC: 10 µM
[4]
  MIC: 5 µM
[5]
  MIC: 8.9 µM
[6]
  HC50 at 1 h: > 400 µM
[7]
  MIC: 24 µM
[8]
  MIC: ≤ 3 µM
[9]
  MIC: ≤ 7 µM
[10]
  fractional inhibitory concentration index (FICI): 0.54
[11]
  fractional inhibitory concentration index (FICI): 0.52
[12]
  fractional inhibitory concentration index (FICI): 0.33
[13]
  MIC: 17 µM
[14]
  MIC: 2.2 µM

## H-GILSKLLKKLKKIIAK-NH2
[1]
  MIC: 5.9 µM
[2]
  MIC: 10 µM
[3]
  MIC: 18 µM
[4]
  MIC: 4.5 µM
[5]
  MIC: 8.5 µM
[6]
  HC50 at 1 h: > 400 µM
[7]
  MIC: 45 µM
[8]
  MIC: ≤ 3 µM
[9]
  MIC: ≤ 7 µM
[10]
  fractional inhibitory concentration index (FICI): 0.33
[11]
  fractional inhibitory concentration index (FICI): 0.65
[12]
  fractional inhibitory concentration index (FICI): 0.34
[13]
  MIC: 23 µM
[14]
  MIC: 1.8 µM

## H-GILSSLWKKLKKIIAK-NH2
[1]
  MIC: 2 µM
[2]
  MIC: 5 µM
[3]
  MIC: 3.4 µM
[4]
  MIC: 5.3 µM
[5]
  MIC: 8.8 µM
[6]
  HC50 at 1 h: 197 µM
[7]
  MIC: 11 µM
[8]
  MIC: ≤ 3 µM
[9]
  MIC: ≤ 7 µM
[10]
  fractional inhibitory concentration index (FICI): 0.56
[11]
  fractional inhibitory concentration index (FICI): 0.65
[12]
  fractional inhibitory concentration index (FICI): 0.44
[13]
  MIC: 5.3 µM
[14]
  MIC: 2 µM

## H-GILSSWLKKLKKIIAK-NH2
[1]
  MIC: 6.6 µM
[2]
  MIC: 16 µM
[3]
  MIC: 11 µM
[4]
  MIC: 4 µM
[5]
  MIC: 5.9 µM
[6]
  HC50 at 1 h: > 400 µM
[7]
  MIC: 17 µM
[8]
  MIC: ≤ 3 µM
[9]
  MIC: ≤ 7 µM
[10]
  fractional inhibitory concentration index (FICI): 0.37
[11]
  fractional inhibitory concentration index (FICI): 0.65
[12]
  fractional inhibitory concentration index (FICI): 0.4
[13]
  MIC: 16 µM
[14]
  MIC: 2 µM

## H-GIMSSLMKKLKKIIKK-NH2
[2]
  MIC: 65 µM
[3]
  MIC: 22 µM
[4]
  MIC: 7.1 µM
[5]
  MIC: 9.9 µM
[6]
  HC50 at 1 h: > 400 µM
[7]
  MIC: 6.3 µM
[8]
  MIC: ≤ 3 µM
[9]
  MIC: ≤ 7 µM
[10]
  fractional inhibitory concentration index (FICI): 0.17
[11]
  fractional inhibitory concentration index (FICI): 0.63
[12]
  fractional inhibitory concentration index (FICI): 0.36
[13]
  MIC: 54 µM
[14]
  MIC: 1.7 µM
[15]
  MIC: 18 µM

## H-GKLSSLWKKLKKIIAK-NH2
[2]
  MIC: 27 µM
[3]
  MIC: 20 µM
[4]
  MIC: 6.8 µM
[5]
  MIC: 19 µM
[6]
  HC50 at 1 h: > 400 µM
[7]
  MIC: 34 µM
[8]
  MIC: ≤ 3 µM
[9]
  MIC: ≤ 7 µM
[10]
  fractional inhibitory concentration index (FICI): 0.25
[11]
  fractional inhibitory concentration index (FICI): 0.54
[12]
  fractional inhibitory concentration index (FICI): 0.29
[13]
  MIC: 26 µM
[14]
  MIC: 2.5 µM
[15]
  MIC: 11 µM

## H-KILSSLLKKLKKIIAK-NH2
[1]
  MIC: 5.5 µM
[2]
  MIC: 10 µM
[3]
  MIC: 16 µM
[4]
  MIC: 5 µM
[5]
  MIC: 16 µM
[6]
  HC50 at 1 h: 364 µM
[7]
  MIC: 25 µM
[8]
  MIC: ≤ 3 µM
[9]
  MIC: ≤ 7 µM
[10]
  fractional inhibitory concentration index (FICI): 0.29
[11]
  fractional inhibitory concentration index (FICI): 0.71
[12]
  fractional inhibitory concentration index (FICI): 0.26
[13]
  MIC: 32 µM
[14]
  MIC: 1.4 µM

Reference: ChEMBL document CHEMBL4477183, “Antimicrobial Peptide from the Wild Bee Hylaeus signatus Venom and Its Analogues: Structure-Activity Study and Synergistic Effect with Antibiotics” (J Nat Prod, 2016)
